Results taken from ChEMBL document CHEMBL3997779, “Rhodamine B conjugates of triterpenoic acids are cytotoxic mitocans even at nanomolar concentrations” (Eur J Med Chem, 2017).
pEC50: −log10 of the molar value. Active and inactive are the calls of the source.

Key:
[1] = test system: 518A2; experiment: Cytotoxicity against human 518A2 cells after 96 hrs by SRB assay; format: functional, cell-based; conditions: 518A2, 96 h
Outline: (§1)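 EC50 from sulforhodamine B assay after 96 h exposure. Each value is averaged from three independent experiments, each run in triplicate, with 95% confidence interval. Assay cut-off 30 µM.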

[2] = test system: NIH3T3; experiment: Cytotoxicity against mouse NIH/3T3 cells after 96 hrs by SRB assay; format: cell-based; conditions: NIH3T3, 96 h; outline: as §1
[3] = test system: A2780; experiment: Cytotoxicity against human A2780 cells after 96 hrs by SRB assay; format: functional, cell-based; conditions: A2780, 96 h; outline: as §1
[4] = test system: HT-29; experiment: Cytotoxicity against human HT-29 cells after 96 hrs by SRB assay; format: functional, cell-based; conditions: HT-29, 96 h; outline: as §1
[5] = test system: MCF7; experiment: Cytotoxicity against human MCF7 cells after 96 hrs by SRB assay; format: functional, cell-based; conditions: MCF7, 96 h; outline: as §1
[6] = test system: A549; experiment: Cytotoxicity against human A549 cells after 96 hrs by SRB assay; format: functional, cell-based; conditions: A549, 96 h; outline: as §1
[7] = test system: 8505C; experiment: Cytotoxicity against human 8505C cells after 96 hrs by SRB assay; format: functional, cell-based; outline: as §1
[8] = Selectivity factor, ratio of EC50 for mouse NIH/3T3 cells to EC50 for human A2780 cells
[9] = Drug uptake in mitochondria of human A2780 cells at 0.1 uM after 24 hrs by fluorescence and light microscopy; format: ADME
Outline: (§2)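 Approx. 800,000 A2780 cells grown 24 h in 25 cm² flasks. Medium then replaced with compound-containing medium at 0.1 µM, or blank medium as control, for 24 h. Cells collected, centrifuged at 1200 rpm and 4 °C, and washed in PBS. Live cells stained with Hoechst 33342 (DNA) and rhodamine 123 (mitochondria), then imaged by fluorescence and light microscopy.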

[10] = test system: A2780; experiment: Induction of morphological changes in human A2780 cells at 0.1 uM after 24 hrs by rhodamine 123/Hoechst 33342 staining-based fluorescence microscopic method; format: functional, cell-based; outline: as §2
[11] = test system: A2780; experiment: Induction of apoptosis in human A2780 cells at 0.1 to 0.4 uM after 24 hrs by annexin V/propidium iodide staining-based flow cytometric method relative to control; format: functional, cell-based
Outline: (§3)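 A2780 cells treated at 0.1 µM, and at up to 0.4 µM, compared with untreated control. Stained with annexin V/propidium iodide and quantified by FACS.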

[12] = test system: A2780; experiment: Induction of necrosis in human A2780 cells at 0.1 uM after 24 hrs by annexin V/propidium iodide staining-based flow cytometric method relative to control; format: functional, cell-based; outline: as §3

Drug uptake [9] | SMILES | pEC50 [1] | pEC50 [2] | pEC50 [3] | pEC50 [4] | pEC50 [5] | pEC50 [6] | pEC50 [7] | Ratio EC50 [8] | Activity [10] | Activity [11] | Activity [12]
 | C[C@H]1[C@H](C)CC[C@]2(C(=O)O)CC[C@]3(C)C(=CC[C@@H]4[C@@]5(C)CC[C@H](O)C(C)(C)[C@@H]5CC[C@]43C)[C@H]12 [URSOLIC ACID] | 4.83 | 4.73 |  |  |  |  |  |  |  |  | 
 | CC(=O)O[C@H]1CC[C@]2(C)[C@H]3CC[C@@H]4[C@H]5[C@H](C(C)=O)CC[C@]5(C(=O)N5CCNCC5)CC[C@@]4(C)[C@]3(C)CC[C@H]2C1(C)C | 5.57 | 6.15 | 5.51 | 5.62 | 5.55 | 5.41 | 5.43 |  |  |  | 
 | C=C(C)[C@@H]1CC[C@]2(C(=O)N3CCN(C(=O)c4ccccc4-c4c5ccc(=[N+](CC)CC)cc-5oc5cc(N(CC)CC)ccc45)CC3)CC[C@]3(C)[C@H](CC[C@@H]4[C@@]5(C)CC[C@H](OC(C)=O)C(C)(C)[C@@H]5CC[C@]43C)[C@@H]12 | 7.34 | 6.68 | 7.30 | 6.82 | 7.09 | 6.75 | 7.21 |  |  |  | 
Active | CCN(CC)c1ccc2c(-c3ccccc3C(=O)N3CCN(C(=O)[C@]45CCC(C)(C)C[C@H]4C4=CC[C@@H]6[C@@]7(C)C[C@@H](OC(C)=O)[C@H](OC(C)=O)C(C)(C)[C@@H]7CC[C@@]6(C)[C@]4(C)CC5)CC3)c3ccc(=[N+](CC)CC)cc-3oc2c1.[Cl-] | 7.96 | 6.48 | 8.15 | 7.24 | 7.55 | 6.73 |  | 50 | inactive | inactive | Active
 | CCN(CC)c1ccc2c(-c3ccccc3C(=O)N3CCN(C(=O)[C@]45CCC(C)(C)C[C@H]4C4=CC[C@@H]6[C@@]7(C)CC[C@H](OC(C)=O)C(C)(C)[C@@H]7CC[C@@]6(C)[C@]4(C)CC5)CC3)c3ccc(=[N+](CC)CC)cc-3oc2c1 | 7.37 | 6.86 | 7.49 | 7.04 | 7.21 | 6.92 | 7.35 |  |  |  | 
 | C=C(C)[C@@H]1CC[C@]2(C(=O)N3CCNCC3)CC[C@]3(C)[C@H](CC[C@@H]4[C@@]5(C)CC[C@H](OC(C)=O)C(C)(C)[C@@H]5CC[C@]43C)[C@@H]12 | 5.82 | 6.05 | 5.72 | 6.00 | 5.85 | 5.66 | 5.66 |  |  |  | 
 | CCN(CC)c1ccc2c(-c3ccccc3C(=O)N3CCN(C(=O)[C@]45CC[C@@H](C)[C@H](C)[C@H]4C4=CC[C@@H]6[C@@]7(C)CC[C@H](OC(C)=O)C(C)(C)[C@@H]7CC[C@@]6(C)[C@]4(C)CC5)CC3)c3ccc(=[N+](CC)CC)cc-3oc2c1 | 7.33 | 6.86 | 7.42 | 7.08 | 7.12 | 6.85 | 7.33 |  |  |  | 
 | CCN(CC)c1ccc2c(-c3ccccc3C(=O)N3CCN(C(=O)[C@]45CC[C@@H](C(C)=O)[C@@H]4[C@H]4CC[C@@H]6[C@@]7(C)CC[C@H](OC(C)=O)C(C)(C)[C@@H]7CC[C@@]6(C)[C@]4(C)CC5)CC3)c3ccc(=[N+](CC)CC)cc-3oc2c1 | 7.00 | 6.77 | 7.44 | 7.00 | 7.15 | 6.88 | 6.84 |  |  |  | 
 | CC(=O)O[C@H]1CC[C@]2(C)[C@H]3CC=C4[C@@H]5[C@@H](C)[C@H](C)CC[C@]5(C(=O)N5CCNCC5)CC[C@@]4(C)[C@]3(C)CC[C@H]2C1(C)C | 5.59 | 5.68 | 5.68 | 5.72 | 5.70 | 5.49 | 5.46 |  |  |  | 
 | CC1(C)CC[C@]2(C(=O)O)CC[C@]3(C)C(=CC[C@@H]4[C@@]5(C)CC[C@H](O)C(C)(C)[C@@H]5CC[C@]43C)[C@@H]2C1 [OLEANOLIC_ACID] | < 4.52 | < 4.52 |  | < 4.52 | < 4.52 | < 4.52 | < 4.52 |  |  |  | 
 | CC(=O)O[C@@H]1C[C@]2(C)[C@H]3CC=C4[C@@H]5CC(C)(C)CC[C@]5(C(=O)N5CCNCC5)CC[C@@]4(C)[C@]3(C)CC[C@H]2C(C)(C)[C@H]1OC(C)=O |  | 5.49 | 5.72 | 5.80 | 6.00 | 5.82 |  |  |  |  | 
 | CC(=O)O[C@H]1CC[C@]2(C)[C@H]3C(=O)C=C4[C@@H]5C[C@@](C)(C(=O)N6CCNCC6)CC[C@]5(C)CC[C@@]4(C)[C@]3(C)CC[C@H]2C1(C)C | 5.03 | 5.06 | 5.09 | 5.35 | 5.08 | 4.98 | 5.00 |  |  |  | 
 | CCN(CC)c1ccc2c(-c3ccccc3C(=O)O)c3ccc(=[N+](CC)CC)cc-3oc2c1 [RHODAMINE] | < 4.52 | < 4.52 | < 4.52 | < 4.52 | < 4.52 | < 4.52 | < 4.52 |  |  |  | 
 | CC1(C)[C@@H](O)CC[C@]2(C)[C@H]3C(=O)C=C4[C@@H]5C[C@@](C)(C(=O)O)CC[C@]5(C)CC[C@@]4(C)[C@]3(C)CC[C@@H]12 [ENOXOLONE] | < 4.52 | 4.73 | < 4.52 | < 4.52 | < 4.52 | < 4.52 | < 4.52 |  |  |  | 
 | CC(=O)O[C@H]1CC[C@]2(C)[C@H]3CC=C4[C@@H]5CC(C)(C)CC[C@]5(C(=O)N5CCNCC5)CC[C@@]4(C)[C@]3(C)CC[C@H]2C1(C)C | 5.57 | 5.77 | 5.77 | 5.89 | 5.77 | 5.64 | 5.42 |  |  |  | 
 | CC1(C)CC[C@]2(C(=O)O)CC[C@]3(C)C(=CC[C@@H]4[C@@]5(C)C[C@@H](O)[C@H](O)C(C)(C)[C@@H]5CC[C@]43C)[C@@H]2C1 [MASLINIC ACID] | 4.86 | 4.68 | 4.71 | 4.54 | < 4.52 | 4.63 | 4.77 |  |  |  | 
 | CC(=O)[C@@H]1CC[C@]2(C(=O)O)CC[C@]3(C)[C@H](CC[C@@H]4[C@@]5(C)CC[C@H](O)C(C)(C)[C@@H]5CC[C@]43C)[C@@H]12 [PLATANIC ACID] | < 4.52 |  | < 4.52 | < 4.52 | < 4.52 | < 4.52 | < 4.52 |  |  |  | 
 | C=C(C)[C@@H]1CC[C@]2(C(=O)O)CC[C@]3(C)[C@H](CC[C@@H]4[C@@]5(C)CC[C@H](O)C(C)(C)[C@@H]5CC[C@]43C)[C@@H]12 [BETULINIC ACID] | 5.03 | 4.79 |  |  |  |  |  |  |  |  | 
